The values below come from ChEMBL document CHEMBL1144664, “Design, synthesis, and SAR of new pyrrole-oxindole progesterone receptor modulators leading to 5-(7-fluoro-3,3-dimethyl-2-oxo-2,3-dihydro-1H-indol-5-yl)-1-methyl-1H-pyrrole-2-carbonitrile (WAY-255348)” (J Med Chem, 2008).

pIC50: −log10 of the molar value. The source made the active and inactive calls. The rule behind the calls is not given here.

Data set [1] in a line: Half life in cynomolgus monkey at 5 mg/kg, po. The class given is ADME, organism-based, Macaca fascicularis. Set-up: dose 5 mg/kg, route oral. Particulars: in vivo.
The target of data set [2] is T1, Glucocorticoid receptor (Homo sapiens) (UniProt P04150).
T1 sequence (whole entry): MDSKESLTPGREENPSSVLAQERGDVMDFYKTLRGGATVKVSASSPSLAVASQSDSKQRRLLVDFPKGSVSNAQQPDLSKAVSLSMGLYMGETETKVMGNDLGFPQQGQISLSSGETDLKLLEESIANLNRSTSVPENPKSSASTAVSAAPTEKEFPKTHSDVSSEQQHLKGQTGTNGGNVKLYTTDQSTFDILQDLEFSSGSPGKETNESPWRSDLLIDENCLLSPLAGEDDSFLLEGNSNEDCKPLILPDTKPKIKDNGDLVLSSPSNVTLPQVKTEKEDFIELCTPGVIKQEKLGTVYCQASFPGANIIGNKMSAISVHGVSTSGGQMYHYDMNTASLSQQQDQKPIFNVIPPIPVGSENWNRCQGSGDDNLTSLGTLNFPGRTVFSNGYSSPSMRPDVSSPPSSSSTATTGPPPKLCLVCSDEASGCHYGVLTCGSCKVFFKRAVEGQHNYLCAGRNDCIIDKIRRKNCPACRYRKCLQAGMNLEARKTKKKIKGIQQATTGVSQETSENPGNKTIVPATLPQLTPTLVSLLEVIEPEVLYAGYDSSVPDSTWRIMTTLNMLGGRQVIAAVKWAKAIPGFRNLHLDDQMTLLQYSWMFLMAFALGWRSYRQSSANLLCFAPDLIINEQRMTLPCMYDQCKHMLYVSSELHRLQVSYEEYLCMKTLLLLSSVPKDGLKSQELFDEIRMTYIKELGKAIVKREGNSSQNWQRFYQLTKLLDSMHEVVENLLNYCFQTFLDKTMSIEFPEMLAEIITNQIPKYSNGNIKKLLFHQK
Description: Antagonist activity at human GR ligand binding domain expressed in african green monkey COS7 cells in presence of Dexamethasone by Gal4 hybrid assay. The class given is cell-based. Particulars: COS-7.

Data set [3] has as its target T2, Mineralocorticoid receptor (Homo sapiens, UniProt P08235).
T2 sequence (P08235 whole entry): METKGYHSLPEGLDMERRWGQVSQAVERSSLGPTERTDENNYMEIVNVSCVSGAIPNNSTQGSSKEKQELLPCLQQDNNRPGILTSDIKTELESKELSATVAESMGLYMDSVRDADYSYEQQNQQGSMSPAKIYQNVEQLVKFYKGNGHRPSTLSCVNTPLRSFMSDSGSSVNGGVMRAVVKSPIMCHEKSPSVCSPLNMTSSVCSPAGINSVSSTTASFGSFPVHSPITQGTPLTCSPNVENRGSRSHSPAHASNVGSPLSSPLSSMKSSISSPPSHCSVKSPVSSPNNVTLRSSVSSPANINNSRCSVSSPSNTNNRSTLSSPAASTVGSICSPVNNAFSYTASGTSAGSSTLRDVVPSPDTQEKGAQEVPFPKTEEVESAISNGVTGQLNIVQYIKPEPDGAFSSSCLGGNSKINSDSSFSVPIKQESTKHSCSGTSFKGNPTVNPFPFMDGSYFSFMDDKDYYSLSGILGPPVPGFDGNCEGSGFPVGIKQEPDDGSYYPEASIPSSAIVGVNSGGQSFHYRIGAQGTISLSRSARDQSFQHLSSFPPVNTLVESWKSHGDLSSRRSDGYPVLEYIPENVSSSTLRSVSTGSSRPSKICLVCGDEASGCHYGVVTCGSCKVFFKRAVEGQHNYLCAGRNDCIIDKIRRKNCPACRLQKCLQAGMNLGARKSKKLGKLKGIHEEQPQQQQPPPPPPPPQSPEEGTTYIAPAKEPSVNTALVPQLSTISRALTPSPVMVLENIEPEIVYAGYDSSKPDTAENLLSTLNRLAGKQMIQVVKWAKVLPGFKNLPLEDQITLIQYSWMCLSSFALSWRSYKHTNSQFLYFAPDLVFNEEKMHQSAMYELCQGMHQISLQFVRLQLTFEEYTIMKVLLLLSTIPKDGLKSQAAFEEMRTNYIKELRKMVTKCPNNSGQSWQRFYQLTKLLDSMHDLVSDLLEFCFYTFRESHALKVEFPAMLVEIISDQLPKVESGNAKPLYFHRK
The data set can be described thus: Antagonist activity at human MR ligand binding domain expressed in african green monkey COS7 cells in presence of aldosterone by Gal4 hybrid assay. Format: cell-based, COS-7. The method in brief:
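Gal4-steroid receptor LBD fusion plasmid plus GAL4_UAS (5 copies, E1b TATA)-luciferase reporter, 50 ng/well each, transfected 16 h into COS-7 cells grown in phenol red-free DMEM with 10% charcoal/dextran-treated FBS. Compound treatment 20 h, then luciferase read-out. Antagonist mode uses 3 nM aldosterone (hMR) or 5 nM 17β-estradiol (hER). Values are the average of at least duplicate determinations.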

Data set [4] in a line: Plasma clearance in cynomolgus monkey at 1 mg/kg, iv. The class given is ADME, organism-based, Macaca fascicularis. Set-up: dose 1 mg/kg, route intravenous.
Data set [5] deals with T3, Progesterone receptor (Homo sapiens, UniProt P06401).
T3 sequence (P06401 whole entry): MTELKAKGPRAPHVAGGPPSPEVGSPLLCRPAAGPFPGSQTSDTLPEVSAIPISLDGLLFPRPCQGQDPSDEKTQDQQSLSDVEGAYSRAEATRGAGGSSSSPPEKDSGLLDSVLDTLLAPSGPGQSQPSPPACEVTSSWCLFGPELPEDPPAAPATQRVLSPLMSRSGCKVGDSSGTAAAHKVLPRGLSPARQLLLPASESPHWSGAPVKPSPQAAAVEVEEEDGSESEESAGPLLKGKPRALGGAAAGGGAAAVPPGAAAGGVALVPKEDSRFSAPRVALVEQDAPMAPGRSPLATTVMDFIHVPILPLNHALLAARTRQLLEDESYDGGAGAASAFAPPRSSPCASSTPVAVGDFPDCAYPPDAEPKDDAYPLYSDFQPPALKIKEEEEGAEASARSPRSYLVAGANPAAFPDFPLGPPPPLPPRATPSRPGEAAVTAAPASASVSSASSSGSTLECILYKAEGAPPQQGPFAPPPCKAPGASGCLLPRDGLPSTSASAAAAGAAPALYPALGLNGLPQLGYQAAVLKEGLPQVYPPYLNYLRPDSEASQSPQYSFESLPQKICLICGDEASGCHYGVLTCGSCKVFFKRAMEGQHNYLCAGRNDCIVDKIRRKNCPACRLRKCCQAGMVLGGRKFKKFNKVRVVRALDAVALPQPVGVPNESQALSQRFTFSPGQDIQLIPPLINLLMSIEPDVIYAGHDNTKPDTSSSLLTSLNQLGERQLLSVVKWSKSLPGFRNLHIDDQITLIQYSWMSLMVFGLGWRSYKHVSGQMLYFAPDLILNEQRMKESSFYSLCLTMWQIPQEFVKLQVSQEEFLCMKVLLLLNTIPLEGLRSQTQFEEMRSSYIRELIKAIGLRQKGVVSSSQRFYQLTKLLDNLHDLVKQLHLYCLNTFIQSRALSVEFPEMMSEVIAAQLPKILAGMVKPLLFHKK
Description: Displacement of [3H]R5020 from human PR in human T47D cells by whole cell assay. Format: cell-based.

The compound `Cn1c(C#N)ccc1-c1cc(F)c2c(c1)C(C)(C)C(=O)N2` gave a half-life in data set [1] of 15.7 h. For the same compound, the outcome in data set [2] was inactive. In addition, the pIC50 is 5.43 in data set [3] and 8.39 in data set [5]. Besides, the clearance in data set [4] was found to be 7 mL/min/kg.
